What was measured:
Format in all cases: functional
[1] = tested on: Culex pipiens pallens; assay: Insecticidal activity against fourth-instar larval stage of Culex pipiens pallens (mosquito) assessed as mortality at 0.10 mg/kg at 25 +/-1 degC after 2 days; settings: 48 h
Method in brief: (§1)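 Test solutions were prepared by adding 1 mL of each concentrated dilution to 99 mL water. Bioassays were run at 25 ± 1 °C on laboratory-reared insects.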

[2] = tested on: Mythimna separata; assay: Insecticidal activity against fourth-instar larval stage of Mythimna separata (Oriental armyworm) in compound pretreated corn leaves assessed as mortality at 10 mg/kg at 25 +/-1 degC measured after 2 days
[3] = tested on: Mythimna separata; assay: Insecticidal activity against fourth-instar larval stage of Mythimna separata (Oriental armyworm) in compound pretreated corn leaves assessed as mortality at 5 mg/kg at 25 +/-1 degC measured after 2 days
[4] = tested on: Tetranychus cinnabarinus; assay: Acaricidal activity against adult Tetranychus cinnabarinus (carmine spider mite) in sieva bean plants assessed as mortality at 200 mg/kg treated for 3 secs measured after 2 days; settings: 48 h
[5] = tested on: Culex pipiens pallens; assay: Insecticidal activity against fourth-instar larval stage of Culex pipiens pallens (mosquito) assessed as mortality at 0.25 mg/kg at 25 +/-1 degC after 2 days; settings: 48 h; method in brief: as §1
[6] = tested on: Mythimna separata; assay: Insecticidal activity against fourth-instar larval stage of Mythimna separata (Oriental armyworm) in compound pretreated corn leaves assessed as mortality at 20 mg/kg at 25 +/-1 degC measured after 2 days
[7] = tested on: Culex pipiens pallens; assay: Insecticidal activity against fourth-instar larval stage of Culex pipiens pallens (mosquito) assessed as mortality at 0.50 mg/kg at 25 +/-1 degC after 2 days; settings: 48 h; method in brief: as §1
[8] = tested on: Tetranychus cinnabarinus; assay: Acaricidal activity against adult Tetranychus cinnabarinus (carmine spider mite) in sieva bean plants assessed as mortality at 100 mg/kg treated for 3 secs measured after 2 days; settings: 48 h
[9] = tested on: Tetranychus cinnabarinus; assay: Acaricidal activity against adult Tetranychus cinnabarinus (carmine spider mite) in sieva bean plants assessed as mortality at 50 mg/kg treated for 3 secs measured after 2 days; settings: 48 h

SMILES | mortality at 0.1 mg/kg [1] [%] | mortality at 10 mg/kg [2] [%] | mortality at 5 mg/kg [3] [%] | mortality at 200 mg/kg [4] [%] | mortality at 0.25 mg/kg [5] [%] | mortality at 20 mg/kg [6] [%] | mortality at 0.5 mg/kg [7] [%] | mortality at 100 mg/kg [8] [%] | mortality at 50 mg/kg [9] [%]
CC(=O)OCn1c(-c2ccc(Cl)cc2)c(C#N)c(Br)c1C(F)(F)F | 100 | 90 | 0 | 0 | 100 | 100 | 100 | – | –
N#Cc1c(Br)c(C(F)(F)F)n(COC=O)c1-c1ccc(Cl)cc1 | 50 | 100 | 0 | 100 | 100 | 100 | 100 | 89 | 82
CCC(=O)OCn1c(-c2ccc(Cl)cc2)c(C#N)c(Br)c1C(F)(F)F | 100 | 90 | 0 | 100 | 100 | 100 | 100 | 92 | 88
CCCC(=O)OCn1c(-c2ccc(Cl)cc2)c(C#N)c(Br)c1C(F)(F)F | 100 | 100 | 0 | 100 | 100 | 100 | 100 | 100 | 100
CC(C)C(=O)OCn1c(-c2ccc(Cl)cc2)c(C#N)c(Br)c1C(F)(F)F | – | 100 | 0 | 100 | – | 100 | – | 100 | 100
CCCCC(=O)OCn1c(-c2ccc(Cl)cc2)c(C#N)c(Br)c1C(F)(F)F | 100 | 100 | 0 | 100 | 100 | 100 | 100 | 100 | 100
N#Cc1c(Br)c(C(F)(F)F)n(COC(=O)c2ccccc2)c1-c1ccc(Cl)cc1 | 10 | 60 | 0 | 100 | 20 | 100 | 100 | 100 | 100
N#Cc1c(Br)c(C(F)(F)F)n(COC(=O)c2ccc(Cl)cc2)c1-c1ccc(Cl)cc1 | 10 | 100 | 10 | 100 | 20 | 100 | 100 | 100 | 100
N#Cc1c(Br)c(C(F)(F)F)n(COC(=O)c2ccccc2Cl)c1-c1ccc(Cl)cc1 | 100 | 35 | 0 | 99 | 100 | 100 | 100 | 95 | 93
Cc1ccc(C(=O)OCn2c(-c3ccc(Cl)cc3)c(C#N)c(Br)c2C(F)(F)F)cc1 | 100 | 100 | 0 | 100 | 100 | 100 | 100 | 100 | 100
N#Cc1c(Br)c(C(F)(F)F)n(COC(=O)c2ccccc2N)c1-c1ccc(Cl)cc1 | 100 | 0 | 0 | 0 | 100 | 10 | 100 | – | –
N#Cc1c(Br)c(C(F)(F)F)n(COC(=O)c2ccc(N)cc2)c1-c1ccc(Cl)cc1 | 10 | 0 | 0 | 0 | 10 | 40 | 100 | – | –
COc1cccc(C(=O)OCn2c(-c3ccc(Cl)cc3)c(C#N)c(Br)c2C(F)(F)F)c1 | 50 | 90 | 0 | 100 | 65 | 100 | 100 | 65 | 50
COc1ccc(C(=O)OCn2c(-c3ccc(Cl)cc3)c(C#N)c(Br)c2C(F)(F)F)cc1 | 20 | 90 | 0 | 0 | 30 | 100 | 70 | – | –
N#Cc1c(Br)c(C(F)(F)F)n(COC(=O)c2ccccc2[N+](=O)[O-])c1-c1ccc(Cl)cc1 | 10 | 100 | 20 | 0 | 20 | 100 | 100 | – | –
N#Cc1c(Br)c(C(F)(F)F)n(COC(=O)c2cccc([N+](=O)[O-])c2)c1-c1ccc(Cl)cc1 | 30 | 0 | 0 | 98 | 40 | 100 | 80 | 94 | 90
N#Cc1c(Br)c(C(F)(F)F)n(COC(=O)c2ccc([N+](=O)[O-])cc2)c1-c1ccc(Cl)cc1 | 20 | 50 | 0 | 95 | 60 | 100 | 100 | 93 | 92
N#Cc1c(Br)c(C(F)(F)F)n(COC(=O)c2cc([N+](=O)[O-])cc([N+](=O)[O-])c2)c1-c1ccc(Cl)cc1 | 100 | 0 | 0 | 0 | 100 | 100 | 100 | – | –
CC(Oc1ccc(Cl)cc1)C(=O)OCn1c(-c2ccc(Cl)cc2)c(C#N)c(Br)c1C(F)(F)F (stereo not given) | 100 | 80 | 0 | 98 | 100 | 100 | 100 | 95 | 94
CC(Oc1cccc(Cl)c1)C(=O)OCn1c(-c2ccc(Cl)cc2)c(C#N)c(Br)c1C(F)(F)F (stereo not given) | 100 | 45 | 0 | 98 | 100 | 100 | 100 | 93 | 93
CC(Oc1cccc([N+](=O)[O-])c1)C(=O)OCn1c(-c2ccc(Cl)cc2)c(C#N)c(Br)c1C(F)(F)F (stereo not given) | 90 | 85 | 0 | 0 | 100 | 100 | 100 | – | –
Cc1cccc(OC(C)C(=O)OCn2c(-c3ccc(Cl)cc3)c(C#N)c(Br)c2C(F)(F)F)c1 (stereo not given) | 100 | 40 | 0 | 100 | 100 | 100 | 100 | 98 | 96
CC(Oc1ccc(C(C)(C)C)cc1)C(=O)OCn1c(-c2ccc(Cl)cc2)c(C#N)c(Br)c1C(F)(F)F (stereo not given) | 100 | 30 | 0 | 100 | 100 | 80 | 100 | 96 | 94
N#Cc1c(Br)c(C(F)(F)F)n(COC(=O)C(=O)c2ccccc2)c1-c1ccc(Cl)cc1 | – | 60 | 0 | 100 | – | 100 | – | 88 | 79
CCOC(=O)OCn1c(-c2ccc(Cl)cc2)c(C#N)c(Br)c1C(F)(F)F | 100 | 90 | 0 | 100 | 100 | 100 | 100 | 89 | 84
